Experimental data as given in ChEMBL document CHEMBL1151774, “Synthesis and biological evaluation of new N-linked 5-triazolylmethyl oxazolidinones” (Eur J Med Chem, 2008).
Converted amounts (≈) assume the structure as drawn.

How the values were obtained:
Staphylococcus aureus [1] = experiment: Antimicrobial activity against Staphylococcus aureus ATCC 29213 after 16 to 18 hrs by agar dilution method; format: functional
Rattus norvegicus [2] = experiment: (§1) AUC (0 to infinity) in Sprague-Dawley rat at 10 mg/kg, po; format: ADME, organism-based, Plasma; set-up: time infinity, dose 10 mg/kg, route oral; settings: in vivo
How it was run: (§2)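 Single dose given orally (10 or 50 mg/kg) or intravenously (10 mg/kg). Serial 300 µL blood samples were taken from the retrobulbar vein. Plasma was quantified by LC-MS. Parameters came from mean plasma concentration by non-compartmental analysis. F is absolute oral bioavailability, assuming linear pharmacokinetics.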

[3] = AUC (0 to infinity) in Sprague-Dawley rat at 10 mg/kg, iv; format: ADME, organism-based; set-up: time infinity, dose 10 mg/kg, route intravenous; settings: plasma; how it was run: as §2
[4] = Elimination half life in Sprague-Dawley rat at 10 mg/kg, iv; format: ADME, organism-based; set-up: dose 10 mg/kg, route intravenous; settings: in vivo, read-out: beta t1/2 (converted); how it was run: as §2
[5] = Oral bioavailability in Sprague-Dawley rat at 10 mg/kg; format: ADME, organism-based; settings: in vivo; how it was run: as §2
[6] = Cmax in Sprague-Dawley rat at 10 mg/kg, po; format: ADME, organism-based; set-up: dose 10 mg/kg, route oral; settings: in vivo; how it was run: as §2
[7] = Elimination half life in Sprague-Dawley rat at 10 mg/kg, po; format: ADME, organism-based; set-up: dose 10 mg/kg, route oral; settings: in vivo, read-out: beta t1/2 (converted); how it was run: as §2
[8] = Clearance in Sprague-Dawley rat at 10 mg/kg, iv; format: ADME, organism-based; set-up: dose 10 mg/kg, route intravenous; settings: in vivo; how it was run: as §2
Staphylococcus aureus [9] = experiment: Antimicrobial activity against methicillin-susceptible Staphylococcus aureus after 16 to 18 hrs by agar dilution method; format: functional
[10] = Cmax in Sprague-Dawley rat at 50 mg/kg, po; format: ADME, organism-based; set-up: dose 50 mg/kg, route oral; settings: in vivo; how it was run: as §2
[11] = Tmax in Sprague-Dawley rat at 50 mg/kg, po; format: ADME, organism-based; set-up: dose 50 mg/kg, route oral; settings: in vivo; how it was run: as §2
Staphylococcus aureus [12] = experiment: Antimicrobial activity against methicillin-resistant Staphylococcus aureus after 16 to 18 hrs by agar dilution method; format: functional
[13] = Elimination half life in Sprague-Dawley rat at 50 mg/kg, po; format: ADME, organism-based; set-up: dose 50 mg/kg, route oral; settings: in vivo, read-out: beta t1/2 (converted); how it was run: as §2
Enterococcus faecalis = experiment: Antimicrobial activity against Enterococcus faecalis after 16 to 18 hrs by agar dilution method; format: functional
Rattus norvegicus [14] = experiment: (§3) AUC (0 to infinity) in Sprague-Dawley rat at 50 mg/kg, po; format: ADME, organism-based, Plasma; set-up: time infinity, dose 50 mg/kg, route oral; settings: in vivo; how it was run: as §2
Streptococcus pneumoniae = experiment: Antimicrobial activity against sStreptococcus pneumoniae after 16 to 18 hrs by agar dilution method; format: functional
[15] = Tmax in Sprague-Dawley rat at 10 mg/kg, po; format: ADME, organism-based; set-up: dose 10 mg/kg, route oral; settings: in vivo; how it was run: as §2
Staphylococcus aureus [16] = experiment: Antimicrobial activity against methicillin-resistant Staphylococcus aureus 05-2 infected in po dosed KunMing SPF mouse; format: functional
How it was run: (§4)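 Mice given a lethal systemic infection by intraperitoneal injection of the MLD inoculum of MRSA 05-2. Compound dosed orally or by i.v. injection in 0.9% NaCl immediately and 4 h post-infection. ED50 (dose curing 50% of infected mice) calculated by the Bliss method on day 7 post-infection, with 95% confidence ranges.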

Staphylococcus aureus [17] = experiment: Antimicrobial activity against methicillin-resistant Staphylococcus aureus 05-2 infected in iv dosed KunMing SPF mouse; format: functional; how it was run: as §4
[18] = as §1; format: ADME, organism-based, Plasma; set-up: time infinity, dose 10 mg/kg, route oral; settings: Sprague-Dawley, plasma; how it was run: as §2
[19] = Clearance in Sprague-Dawley rat at 50 mg/kg, po; format: ADME, organism-based; set-up: dose 50 mg/kg, route oral; settings: in vivo; how it was run: as §2
[20] = as §3; format: ADME, organism-based, Plasma; set-up: time infinity, dose 50 mg/kg, route oral; settings: Sprague-Dawley, plasma; how it was run: as §2
[21] = Clearance in Sprague-Dawley rat at 10 mg/kg, po; format: ADME, organism-based; set-up: dose 10 mg/kg, route oral; settings: in vivo; how it was run: as §2
Staphylococcus aureus [22] = experiment: Antimicrobial activity against methicillin-resistant Staphylococcus aureus 05-2 infected in sc dosed KunMing SPF mouse; format: functional

O=C1O[C@@H](Cn2ccnn2)CN1c1ccc(N2CCN(Cc3ccc([N+](=O)[O-])o3)CC2)c(F)c1
MIC (Staphylococcus aureus [1]): 0.06 µg/mL (≈ 0.127 µM) | AUC (Rattus norvegicus [2]): 19.4 µg·h/mL | AUC(0-inf) [3]: 18900 ng·h/mL | half-life [4]: 70.8 min | bioavailability [5]: 103% | Cmax [6]: 5440 ng/mL | half-life [7]: 90.6 min | clearance [8]: 16.2 mL/min/kg | MIC (Staphylococcus aureus [9]): 0.06 µg/mL (≈ 0.127 µM) | Cmax [10]: 16900 ng/mL | Tmax [11]: 0.5 h | MIC (Staphylococcus aureus [12]): 0.06 µg/mL (≈ 0.127 µM) | half-life [13]: 99.6 min | MIC (Enterococcus faecalis): 0.25 µg/mL (≈ 0.53 µM) | AUC (Rattus norvegicus [14]): 139 µg·h/mL | MIC (Streptococcus pneumoniae): 0.03 µg/mL (≈ 0.0636 µM) | Tmax [15]: 15 min

O=C1O[C@@H](Cn2ccnn2)CN1c1ccc(N2CCN(Cc3cccs3)CC2)c(F)c1
MIC (Staphylococcus aureus [1]): 0.06 µg/mL (≈ 0.136 µM) | MIC (Staphylococcus aureus [9]): 0.06 µg/mL (≈ 0.136 µM) | MIC (Staphylococcus aureus [12]): 0.06 µg/mL (≈ 0.136 µM) | MIC (Enterococcus faecalis): 2 µg/mL (≈ 4.52 µM) | MIC (Streptococcus pneumoniae): 0.06 µg/mL (≈ 0.136 µM)

O=C1O[C@@H](Cn2ccnn2)CN1c1ccc(N2CCN(Cc3ccco3)CC2)c(F)c1
MIC (Staphylococcus aureus [1]): 0.06 µg/mL (≈ 0.141 µM) | MIC (Staphylococcus aureus [9]): 0.06 µg/mL (≈ 0.141 µM) | ED50 (Staphylococcus aureus [16]): 12.3 mg/kg | MIC (Staphylococcus aureus [12]): 0.5 µg/mL (≈ 1.17 µM) | MIC (Enterococcus faecalis): 0.5 µg/mL (≈ 1.17 µM) | ED50 (Staphylococcus aureus [17]): 12 mg/kg | MIC (Streptococcus pneumoniae): 0.5 µg/mL (≈ 1.17 µM)

O=C1O[C@@H](Cn2ccnn2)CN1c1ccc(N2CCN(Cc3ccoc3)CC2)c(F)c1
MIC (Staphylococcus aureus [1]): 0.008 µg/mL (≈ 0.0188 µM) | AUC(0-inf) [18]: 16400 ng·h/mL | AUC(0-inf) [3]: 26200 ng·h/mL | half-life [4]: 177 min | bioavailability [5]: 62.7% | Cmax [6]: 3040 ng/mL | half-life [7]: 166 min | clearance [8]: 6.98 mL/min/kg | MIC (Staphylococcus aureus [9]): 0.008 µg/mL (≈ 0.0188 µM) | Cmax [10]: 10700 ng/mL | Tmax [11]: 1.9 h | CL/F [19]: 8.86 mL/min/kg | ED50 (Staphylococcus aureus [16]): 7.47 mg/kg | MIC (Staphylococcus aureus [12]): 0.03 µg/mL (≈ 0.0703 µM) | half-life [13]: 516 min | MIC (Enterococcus faecalis): 0.5 µg/mL (≈ 1.17 µM) | AUC(0-inf) [20]: 85800 ng·h/mL | CL/F [21]: 10.5 mL/min/kg | ED50 (Staphylococcus aureus [17]): 6.99 mg/kg | MIC (Streptococcus pneumoniae): 0.03 µg/mL (≈ 0.0703 µM) | Tmax [15]: 52.8 min

Nc1cccc(CN2CCN(c3ccc(N4C[C@H](Cn5ccnn5)OC4=O)cc3F)CC2)c1
MIC (Staphylococcus aureus [1]): 0.25 µg/mL (≈ 0.554 µM) | MIC (Staphylococcus aureus [9]): 0.25 µg/mL (≈ 0.554 µM) | MIC (Staphylococcus aureus [12]): 0.5 µg/mL (≈ 1.11 µM) | MIC (Enterococcus faecalis): 0.5 µg/mL (≈ 1.11 µM) | MIC (Streptococcus pneumoniae): 0.5 µg/mL (≈ 1.11 µM)

O=C1O[C@@H](Cn2ccnn2)CN1c1ccc(N2CCN(Cc3cccnc3)CC2)c(F)c1
MIC (Staphylococcus aureus [1]): 0.125 µg/mL (≈ 0.286 µM) | MIC (Staphylococcus aureus [9]): 0.125 µg/mL (≈ 0.286 µM) | MIC (Staphylococcus aureus [12]): 1 µg/mL (≈ 2.29 µM) | MIC (Enterococcus faecalis): 1 µg/mL (≈ 2.29 µM) | MIC (Streptococcus pneumoniae): 1 µg/mL (≈ 2.29 µM)

O=Cc1ccc(CN2CCN(c3ccc(N4C[C@H](Cn5ccnn5)OC4=O)cc3F)CC2)cc1
MIC (Staphylococcus aureus [1]): 0.008 µg/mL (≈ 0.0172 µM) | MIC (Staphylococcus aureus [9]): 1 µg/mL (≈ 2.15 µM) | MIC (Staphylococcus aureus [12]): 0.25 µg/mL (≈ 0.538 µM) | MIC (Enterococcus faecalis): 2 µg/mL (≈ 4.31 µM) | MIC (Streptococcus pneumoniae): 1 µg/mL (≈ 2.15 µM)

Cc1ccsc1CN1CCN(c2ccc(N3C[C@H](Cn4ccnn4)OC3=O)cc2F)CC1
MIC (Staphylococcus aureus [1]): 1 µg/mL (≈ 2.19 µM) | MIC (Staphylococcus aureus [9]): 1 µg/mL (≈ 2.19 µM) | MIC (Staphylococcus aureus [12]): 4 µg/mL (≈ 8.76 µM) | MIC (Enterococcus faecalis): 4 µg/mL (≈ 8.76 µM) | MIC (Streptococcus pneumoniae): 4 µg/mL (≈ 8.76 µM)

Cc1ccc(CN2CCN(c3ccc(N4C[C@H](Cn5ccnn5)OC4=O)cc3F)CC2)o1
MIC (Staphylococcus aureus [1]): 0.125 µg/mL (≈ 0.284 µM) | MIC (Staphylococcus aureus [9]): 0.125 µg/mL (≈ 0.284 µM) | MIC (Staphylococcus aureus [12]): 1 µg/mL (≈ 2.27 µM) | MIC (Enterococcus faecalis): 2 µg/mL (≈ 4.54 µM) | MIC (Streptococcus pneumoniae): 2 µg/mL (≈ 4.54 µM)

O=C1O[C@@H](Cn2ccnn2)CN1c1ccc(N2CCN(Cc3ccsc3)CC2)c(F)c1
MIC (Staphylococcus aureus [1]): 0.06 µg/mL (≈ 0.136 µM) | MIC (Staphylococcus aureus [9]): 0.06 µg/mL (≈ 0.136 µM) | MIC (Staphylococcus aureus [12]): 1 µg/mL (≈ 2.26 µM) | MIC (Enterococcus faecalis): 1 µg/mL (≈ 2.26 µM) | MIC (Streptococcus pneumoniae): 0.5 µg/mL (≈ 1.13 µM)

CC(=O)NC[C@H]1CN(c2ccc(N3CCOCC3)c(F)c2)C(=O)O1 [LINEZOLID]
MIC (Staphylococcus aureus [1]): 0.5 µg/mL (≈ 1.48 µM) | MIC (Staphylococcus aureus [9]): 0.5 µg/mL (≈ 1.48 µM) | ED50 (Staphylococcus aureus [16]): 8.45 mg/kg | MIC (Staphylococcus aureus [12]): 1 µg/mL (≈ 2.96 µM) | ED50 (Staphylococcus aureus [17]): 8.45 mg/kg

CN[C@H](CC(C)C)C(=O)N[C@H]1C(=O)N[C@@H](CC(N)=O)C(=O)N[C@H]2C(=O)N[C@H]3C(=O)N[C@H](C(=O)N[C@H](C(=O)O)c4cc(O)cc(O)c4-c4cc3ccc4O)[C@H](O)c3ccc(c(Cl)c3)Oc3cc2cc(c3O[C@@H]2O[C@H](CO)[C@@H](O)[C@H](O)[C@H]2O[C@H]2C[C@](C)(N)[C@H](O)[C@H](C)O2)Oc2ccc(cc2Cl)[C@H]1O [VANCOMYCIN]
MIC (Staphylococcus aureus [1]): 0.125 µg/mL (≈ 0.0863 µM) | ED50 (Staphylococcus aureus [22]): 6 mg/kg | MIC (Staphylococcus aureus [9]): 0.125 µg/mL (≈ 0.0863 µM) | MIC (Enterococcus faecalis): 1 µg/mL (≈ 0.69 µM) | ED50 (Staphylococcus aureus [17]): 6.54 mg/kg | MIC (Streptococcus pneumoniae): 1 µg/mL (≈ 0.69 µM)
